Screens (PubChem)
697 NFkB inh: inhibitors of the PMA/ionomycin-induced NF-kB reporter in 697 B cells. AID 435022. inhibition, % at 4 µM. actives 0.33% (n = 330,000). 697 B-cell NF-kB luciferase reporter, 16 h; in the data active = inhibition above about 35%
Jurkat NFkB inh: inhibitors of the PMA/ionomycin-induced NF-kB reporter in Jurkat cells. PMA/ionomycin-induced NF-kB luciferase reporter, luminescence. inhibition, % at 4 µM. actives 0.53% (n = 330,000). AID 435003; in the data active = inhibition above about 50%
miR-122 sensor: inhibitors of miR-122 in Huh7 cells. activation (reporter increase), % at 12.5 µM. actives 0.3% (n = 340,000). Huh7 miR-122 Renilla luciferase sensor, 48 h; neutral wells = 0, positive control = 100;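 active = mean replicate activation score at least 90 and every replicate individually at or above 90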;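 note: higher luciferase means less miR-122 activity so hits act as miR-122 inhibitors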
NR2E3 ag-1: activates human NR2E3 receptor | Q9Y5X4 | CHO-S Gal4-NCOR/VP16-NR2E3 two-hybrid, luciferase | inhibition of corepressor binding, % at 3.98 µM | actives 0.35% (n = 360,000) | AID 602229;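 active = inhibition above the mean of all tested compounds plus 3 SD, cut at about 70% in these data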;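 note: higher means lower luciferase signal from less NR2E3 corepressor binding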
Target sequence (Q9Y5X4 whole entry, looked up, the tested form may be a part): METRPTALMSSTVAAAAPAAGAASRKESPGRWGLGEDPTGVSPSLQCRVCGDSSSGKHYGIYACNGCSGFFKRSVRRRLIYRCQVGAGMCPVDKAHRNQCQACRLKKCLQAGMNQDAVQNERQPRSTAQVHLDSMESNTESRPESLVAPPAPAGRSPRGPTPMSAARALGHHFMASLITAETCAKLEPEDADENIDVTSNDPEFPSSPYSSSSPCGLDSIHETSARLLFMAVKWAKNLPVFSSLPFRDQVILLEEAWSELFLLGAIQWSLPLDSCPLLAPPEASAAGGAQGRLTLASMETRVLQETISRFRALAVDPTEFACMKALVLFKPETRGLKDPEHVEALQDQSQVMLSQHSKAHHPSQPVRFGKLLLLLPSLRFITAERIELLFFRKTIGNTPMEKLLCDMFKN
NR2E3 ag-2: agonists of human nuclear receptor NR2E3 | actives 0.12% (n = 320,000) | GST-NR2E3/biotin-RetCOR TR-FRET, 1536-well | Q9Y5X4 | inhibition of corepressor binding, % at 4.78 µM;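 active = percent inhibition above the cutoff of mean plus 3 SD of all tested compounds, set per screening campaign, cut at about 20% in these data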
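Material: NR2E3–RetCOR corepressor complex / Amount: 1.35 nM GST-NR2E3 / Medium: Tris pH 7.5 / Compound: single nominal compound dose of 4.8 µM / Incubation: 5 h at 4 °C / Technique: TR-FRET, Eu(K)-anti-GST donor, streptavidin-D2 acceptor, ex 340, em 617/671 nm / Read-out basis: percent loss of FRET ratio relative to control wells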
FGF22 binding: shifts melting point of recombinant human FGF22; actives 1.5% (n = 340,000); recombinant FGF22 thermal shift, SYPRO orange fluorescence; percent of sucrose octasulfate shift, DMSO zero; activity (Tm shift, normalised), % at 9.99 µM;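 active = mean Tm shift, scaled 0 neutral to 100 positive control, at about 1.3% or above, every replicate too, limit read from the data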
Target sequence (Q9HCT0 whole entry, looked up): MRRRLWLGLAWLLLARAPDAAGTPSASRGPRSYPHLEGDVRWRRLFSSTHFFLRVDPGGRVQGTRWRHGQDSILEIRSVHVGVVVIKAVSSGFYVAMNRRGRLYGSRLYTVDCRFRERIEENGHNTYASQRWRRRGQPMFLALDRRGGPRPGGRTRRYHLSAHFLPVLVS
Hits are given with their value. The list is not random: actives were taken first. Their share in the collection is about 2.2%.

`O=C(NCCCn1ccnc1)C(=O)NCc1ccc(Cl)cc1` gave 697 NFkB inh inactive, Jurkat NFkB inh inactive, miR-122 sensor inactive, NR2E3 ag-1 inactive and NR2E3 ag-2 inactive.
For c1ccc(-c2nnc(-c3ccccc3)o2)cc1 the results were 697 NFkB inh inactive, Jurkat NFkB inh inactive, miR-122 sensor inactive, NR2E3 ag-1 inactive and NR2E3 ag-2 inactive.
CC(=O)N1CCc2cc(S(=O)(=O)N3CCCCCC3)ccc21 was read as 697 NFkB inh inactive, Jurkat NFkB inh inactive, miR-122 sensor inactive, NR2E3 ag-1 inactive, NR2E3 ag-2 inactive and FGF22 binding inactive.
For Cc1ccc(C2/C(=C(/O)c3cnn(-c4ccccc4)c3C)C(=O)C(=O)N2CCCN2CCOCC2)o1 (configuration not stated) the results were 697 NFkB inh inactive, Jurkat NFkB inh inactive and NR2E3 ag-2 inactive.
Cc1cc(C)cc(C(=O)NCC(=O)OCC(=O)N2c3ccccc3NC(=O)C2(C)C)c1 was read as 697 NFkB inh inactive, Jurkat NFkB inh inactive, miR-122 sensor inactive, NR2E3 ag-1 inactive, NR2E3 ag-2 inactive and FGF22 binding inactive.
`O=C(COC(=O)c1ccc2c(c1)C(=O)N(c1cccc3ncccc13)C2=O)c1ccc(Cl)cc1` gave 697 NFkB inh inactive, Jurkat NFkB inh inactive, miR-122 sensor inactive, NR2E3 ag-1 inactive, NR2E3 ag-2 inactive and FGF22 binding 44.
Screening C[C@@H]1CN([C@H](C)CO)C(=O)c2cc(NC(=O)CCCN(C)C)ccc2O[C@@H](C)CCCCO[C@H]1CN(C)C(=O)Nc1ccc(F)cc1 returned miR-122 sensor inactive and FGF22 binding inactive.
`CC(C)NC(=O)N(C)C[C@@H]1Oc2c(NC(=O)Nc3cccc4ccccc34)cccc2C(=O)N([C@H](C)CO)C[C@H]1C` gave miR-122 sensor inactive and FGF22 binding inactive.
Screening COc1ccc(OC)c(S(=O)(=O)Nc2cc3c4c(c2)CCC(=O)N4CCC3)c1 returned 697 NFkB inh inactive, Jurkat NFkB inh inactive, miR-122 sensor 138.4, NR2E3 ag-1 inactive, NR2E3 ag-2 inactive and FGF22 binding inactive.
For CC(C(=O)NCc1ccc2c(c1)OCO2)N(c1ccccc1)S(C)(=O)=O (configuration not stated) the results were 697 NFkB inh inactive, Jurkat NFkB inh inactive, miR-122 sensor inactive, NR2E3 ag-1 inactive and NR2E3 ag-2 inactive.
`COc1ccc(/C=C(\C#N)C(=O)OCC(=O)NCc2ccccc2)cc1` gave 697 NFkB inh inactive, Jurkat NFkB inh inactive, miR-122 sensor inactive, NR2E3 ag-1 inactive, NR2E3 ag-2 inactive and FGF22 binding 33.8.
Screening Cc1noc(C)c1NC(=O)N(C)C[C@H]1Oc2ncc(C#CC3CC3)cc2C(=O)N([C@@H](C)CO)C[C@@H]1C returned FGF22 binding inactive.
Screening O=C(CSc1nc(-c2ccccc2)nc2ccc(F)cc12)Nc1ccc(C(=O)O)cc1 returned 697 NFkB inh inactive, Jurkat NFkB inh inactive, NR2E3 ag-1 inactive, NR2E3 ag-2 inactive and FGF22 binding 6.0.
For CCOC(=O)Cn1nc(C(F)F)c(Br)c1C the results were 697 NFkB inh inactive, Jurkat NFkB inh inactive, NR2E3 ag-1 inactive, NR2E3 ag-2 inactive and FGF22 binding 44.
For O=C(Cc1ccccc1[N+](=O)[O-])NCc1ccco1 the results were 697 NFkB inh inactive, Jurkat NFkB inh inactive, NR2E3 ag-1 inactive, NR2E3 ag-2 inactive and FGF22 binding 44.
Screening Cc1nc(SCc2cccc(C(=O)O)c2)nc2c1CCCC2 returned 697 NFkB inh inactive, Jurkat NFkB inh inactive, miR-122 sensor inactive, NR2E3 ag-1 inactive, NR2E3 ag-2 inactive and FGF22 binding 43.0.
`CCC(C)(C)c1ccc(Oc2cccc(C(=O)O)c2)cc1` gave 697 NFkB inh inactive, Jurkat NFkB inh inactive, miR-122 sensor inactive, NR2E3 ag-1 inactive, NR2E3 ag-2 inactive and FGF22 binding inactive.
For CC1(C)CC[C@]2(C(=O)O)CC[C@]3(C)C(=CCC4[C@]56CC[C@@](O)(OC5)C(C)(C)C6CC[C@]43C)C2C1 (some centres not stated) the results were miR-122 sensor inactive, NR2E3 ag-1 inactive and FGF22 binding inactive.
`Cc1ccc(NC(=O)c2ccc(S(=O)(=O)N3CCOCC3)cc2)nc1` gave 697 NFkB inh inactive, Jurkat NFkB inh inactive, miR-122 sensor 216, NR2E3 ag-1 inactive and NR2E3 ag-2 inactive.
`CC(C)(C)c1ccc(S(=O)(=O)Nc2ccc(C(O)(C(F)(F)F)C(F)(F)F)cc2)cc1` gave miR-122 sensor 103, NR2E3 ag-1 inactive and FGF22 binding inactive.
`O=C(Nc1ccccc1)n1cc(-c2ccccn2)c(N2CCOCC2)n1` gave 697 NFkB inh inactive, Jurkat NFkB inh inactive, NR2E3 ag-1 inactive, NR2E3 ag-2 inactive and FGF22 binding 44.1.
`CCOc1cc(N2CCOCC2)c(OCC)cc1NS(=O)(=O)c1ccc(Cl)s1` gave 697 NFkB inh inactive, Jurkat NFkB inh inactive, miR-122 sensor 113.5, NR2E3 ag-1 inactive and NR2E3 ag-2 inactive.
CCOc1ccc(C2C([N+](=O)[O-])=C(C)N(C)C(=O)N2C)cc1OC (configuration not stated) was read as 697 NFkB inh inactive, Jurkat NFkB inh inactive, NR2E3 ag-1 inactive, NR2E3 ag-2 inactive and FGF22 binding 43.0.
For COc1ccc(OC)c(NC(=O)COC(=O)C2CCCCC2)c1 the results were 697 NFkB inh inactive, Jurkat NFkB inh inactive, miR-122 sensor inactive, NR2E3 ag-1 inactive and FGF22 binding 44.
Screening CCCCNC(=O)c1onc(CSc2ccc(Cl)cc2)c1C(=O)NCCCC returned 697 NFkB inh inactive, Jurkat NFkB inh inactive, NR2E3 ag-1 inactive, NR2E3 ag-2 inactive and FGF22 binding 35.1.
For Cn1c(=O)n(Cc2ccccc2F)c(=O)c2c1nc1n2CCN1Cc1ccco1 the results were 697 NFkB inh inactive, Jurkat NFkB inh inactive, miR-122 sensor inactive, NR2E3 ag-1 inactive, NR2E3 ag-2 inactive and FGF22 binding 43.
For COc1cccc(C(=O)Nc2ccc(C(=O)O)cc2)c1 the results were 697 NFkB inh inactive, Jurkat NFkB inh inactive, miR-122 sensor 113, NR2E3 ag-1 inactive and NR2E3 ag-2 inactive.
`Cc1ccc(C)c(-c2nc3ccc(N)cc3[nH]2)c1` gave 697 NFkB inh inactive, Jurkat NFkB inh inactive, miR-122 sensor inactive, NR2E3 ag-1 inactive and NR2E3 ag-2 inactive.
Screening C[C@@H]1CN([C@H](C)CO)C(=O)c2cc(NC(=O)Nc3ccc(F)cc3)ccc2O[C@H]1CN(C)S(=O)(=O)c1cccs1 returned miR-122 sensor inactive and FGF22 binding inactive.
`CO[C@H]1CN(C)C(=O)c2cc(NC(=O)c3ccc(F)cc3)ccc2OC[C@@H](C)NC[C@H]1C` gave miR-122 sensor inactive.
Screening CC(Oc1ccccc1)c1nnc(N)s1 (configuration not stated) returned 697 NFkB inh inactive, Jurkat NFkB inh inactive, miR-122 sensor inactive, NR2E3 ag-1 inactive, NR2E3 ag-2 inactive and FGF22 binding inactive.
COc1ccc(NC(=S)NNC(=O)c2ccc(S(=O)(=O)N3CCOCC3)cc2)cc1 was read as 697 NFkB inh inactive, Jurkat NFkB inh inactive, miR-122 sensor inactive, NR2E3 ag-1 inactive, NR2E3 ag-2 inactive and FGF22 binding 1.4.
O=c1c2ccc(F)cc2sn1-c1ccccc1 was read as miR-122 sensor inactive, NR2E3 ag-1 inactive and FGF22 binding inactive.
